According to ChEMBL document CHEMBL3856273, “Design, synthesis and biological evaluation of potential antibacterial butyrolactones” (Bioorg Med Chem, 2016):
Converted amounts (≈) assume the structure as drawn.

Experiments:
[1] = test system: Streptococcus gordonii; test: Antibacterial activity against Streptococcus gordonii DL1 preincubated for 24 hrs under anaerobic condition followed by incubation in columbia petri plates for 24 hrs by broth microdilution method; type: functional
How it was run: (§1)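 CLSI broth microdilution in BHI. Compounds serially diluted 1:2 from 300 µg/mL; doxycycline control from 32.8 µg/mL; solvent mix also diluted. Wells inoculated with 3x10^7 CFU/mL, incubated 24 h anaerobically. MIC is the lowest clear well. Clear wells are plated on Columbia agar for 24 h; MBC is the lowest concentration killing ≥99% of inoculum.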

[2] = test system: Streptococcus gordonii; test: Antibacterial activity against Streptococcus gordonii DL1 incubated for 24 hrs under anaerobic condition by agar dilution method; type: functional; conditions: DL1, 24 h
How it was run: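 Columbia agar with horse blood containing compound at 300, 250, 200, 150, 100, 90, 80 or 70 µg/mL. Doxycycline positive control at 1:2 dilutions from 1.31 µg/mL; DMSO + methanol and water as negative controls. 2 µl spots of 10^5 CFU/mL inoculum, anaerobic incubation 24 h. MIC taken as lowest concentration preventing growth. Done three times.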

[3] = test system: Streptococcus gordonii; test: Bactericidal activity against Streptococcus gordonii DL1 preincubated for 24 hrs under anaerobic condition followed by incubation in columbia petri plates for 24 hrs by broth microdilution method; type: functional; how it was run: as §1
[4] = test system: Streptococcus gordonii; test: Potency index, ratio of doxycycline MBC=>99 to compound MBC=>99 for Streptococcus gordonii DL1; type: functional
[5] = Cytotoxicity against human Ca9-22 cells assessed as cell viability at MIC after 24 hrs by MTT assay relative to control; type: toxicity, cell-based; conditions: read-out: Activity
[6] = Cytotoxicity against human THP1 cells assessed as cell viability at MIC after 24 hrs by MTT assay relative to control; type: toxicity, cell-based, THP-1; conditions: read-out: Activity
How it was run: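 THP-1 grown in RPMI with pyruvate, Hepes and 10% FBS. Seeded at 70 000 cells/well and differentiated with PMA 10 ng/mL for 72 h. Medium removed, then compound at its MIC added for 24 h; Triton 1% positive control. MTT from 5 mg/mL stock for 4 h at 37 °C; acid-isopropanol solubilization; OD 595/655 nm as % of untreated. Three experiments in triplicate.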

[7] = Cytotoxicity against human Ca9-22 cells assessed as cell death at MIC after 24 hrs by LDH assay; type: toxicity, cell-based; conditions: ca9-22, 24 h
How it was run: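 Ca9-22 gingival epithelial cells were grown in DMEM with 10% heat-inactivated FBS and 2 mM L-glutamine at 37 °C, 5% CO2, then trypsinized and seeded at 70 000 cells/well for 24 h. Compound was applied for 24 h, with medium-only and Triton 1% controls (Triton = 100% cytotoxicity). Supernatant was mixed with CytoTox reagent for 30 min in the dark at room temperature, then stopped, and OD was read at 490 nm. Three experiments, each in triplicate.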

[8] = Cytotoxicity against human THP1 cells assessed as cell death at MIC after 24 hrs by LDH assay; type: toxicity, cell-based; conditions: thp-1, 24 h
How it was run: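 THP-1 cells were grown in RPMI 1640 with 1 mM pyruvate, 10% FBS and 2 mM L-glutamine at 37 °C, 5% CO2. They were seeded at 70 000 cells/well and differentiated with PMA 10 ng/mL for 72 h. Medium was replaced with compound for 24 h, with medium-only and Triton 1% controls (Triton = 100%). LDH release was measured in supernatant with CytoTox reagent for 30 min in the dark at room temperature, then stopped, and OD was read at 490 nm. Three experiments, each in triplicate.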

CCCCCCCCCCCCC[C@H]1OC(=O)C(C)=C1C(=O)O
MIC [1]: 4.69 µg/mL (≈ 14.5 µM) | MIC [2]: 90 µg/mL (≈ 277 µM) | MBC=>99 [3]: 18.75 µg/mL (≈ 57.8 µM)

C=C[C@H]1CC(=O)O[C@@H]1CCCCCCCCC
MIC [1]: 75 µg/mL (≈ 315 µM) | MIC [2]: > 300 µg/mL | MBC=>99 [3]: 150 µg/mL (≈ 629 µM)

CCCCCCCCCCCCCCC[C@@H]1OC(=O)C(C)=C1C(=O)O
Ratio [4]: 2 | viability at 24 h [5]: 100% | viability at 24 h [6]: 107% | mortality [7]: 9.6% | MIC [1]: 9.38 µg/mL (≈ 26.6 µM) | mortality [8]: 20% | MIC [2]: 200 µg/mL (≈ 567 µM) | MBC=>99 [3]: 18.75 µg/mL (≈ 53.2 µM)

CCCCCCCCC[C@@H]1C=CC(=O)O1
MIC [1]: 150 µg/mL (≈ 713 µM) | MIC [2]: 300 µg/mL (≈ 1430 µM) | MBC=>99 [3]: 300 µg/mL (≈ 1430 µM)

CCCCCCCCCCCCC[C@@H]1OC(=O)C(C)=C1C(=O)O
MIC [1]: 4.69 µg/mL (≈ 14.5 µM) | MIC [2]: 90 µg/mL (≈ 277 µM) | MBC=>99 [3]: 18.75 µg/mL (≈ 57.8 µM)

CCCCCCCCC[C@@H]1OC(=O)C(C)=C1C(=O)O
MIC [1]: 150 µg/mL (≈ 559 µM) | MIC [2]: 150 µg/mL (≈ 559 µM) | MBC=>99 [3]: >300 µg/mL

CCCCCCCCC[C@H]1OC(=O)C[C@H]1O
MIC [1]: 150 µg/mL (≈ 657 µM) | MIC [2]: 300 µg/mL (≈ 1310 µM) | MBC=>99 [3]: 300 µg/mL (≈ 1310 µM)

C=C[C@H]1CC(=O)O[C@@H]1CCCCCCCCCCCCC
MIC [1]: 75 µg/mL (≈ 255 µM) | MIC [2]: > 300 µg/mL | MBC=>99 [3]: 75 µg/mL (≈ 255 µM)

CCCCCCCCCCCCC[C@@H]1C=CC(=O)O1
MIC [1]: 75 µg/mL (≈ 282 µM) | MIC [2]: > 300 µg/mL | MBC=>99 [3]: 75 µg/mL (≈ 282 µM)

CCCCCCCCCCCCCCCC[C@@H]1OC(=O)C(C)=C1C(=O)O
Ratio [4]: 3 | viability at 24 h [5]: 96% | viability at 24 h [6]: 106% | mortality [7]: 12% | MIC [1]: 9.38 µg/mL (≈ 25.6 µM) | mortality [8]: 10% | MIC [2]: > 300 µg/mL | MBC=>99 [3]: 9.38 µg/mL (≈ 25.6 µM)

CCCCCCCCC[C@H]1OC(=O)C(C)=C1C(=O)O
MIC [1]: 150 µg/mL (≈ 559 µM) | MIC [2]: 150 µg/mL (≈ 559 µM) | MBC=>99 [3]: >300 µg/mL

CCCCCCC[C@@H]1OC(=O)C(C)=C1C(=O)O
MIC [1]: > 300 µg/mL | MIC [2]: > 300 µg/mL | MBC=>99 [3]: >300 µg/mL

CCCCCCCCCCCCC[C@H]1OC(=O)C[C@H]1O
MIC [1]: 75 µg/mL (≈ 264 µM) | MIC [2]: > 300 µg/mL | MBC=>99 [3]: 150 µg/mL (≈ 527 µM)

C[C@H]1c2cccc(O)c2C(=O)C2=C(O)[C@]3(O)C(=O)C(C(N)=O)=C(O)[C@@H](N(C)C)[C@@H]3[C@@H](O)[C@@H]21.O [DOXYCYCLINE]
MIC [1]: 0.51 µg/mL | MIC [2]: 0.41 µg/mL | MBC=>99 [3]: 32.8 µg/mL
